Assay results from ChEMBL document CHEMBL3808280, “GroEL/ES inhibitors as potential antibiotics” (Bioorg Med Chem Lett, 2016).

Key:
HEK293 = assay: Cytotoxicity against HEK293 cells assessed as reduction in cell viability after 48 hrs by alamar blue assay; type: cell-based; conditions: Homo sapiens, HEK293, 48 h
Escherichia coli [1] = assay: Antibacterial activity against Escherichia coli DH5alpha assessed as reduction in bacterial growth incubated for 6 to 8 hrs; type: functional, organism-based; conditions: DH5[alpha]
HSP60/HSP10 [2] = target: T1, HSP60/HSP10 (Homo sapiens, UniProt P10809); assay: Inhibition of human HSP60/HSP10 expressed in Escherichia coli Rosetta2(DE3) cells assessed as inhibition of denatured pig heart MDH refolding by measuring reduction in NADH production incubated for 60 mins by micro plate reader analysis
T1 sequence (P10809 whole entry): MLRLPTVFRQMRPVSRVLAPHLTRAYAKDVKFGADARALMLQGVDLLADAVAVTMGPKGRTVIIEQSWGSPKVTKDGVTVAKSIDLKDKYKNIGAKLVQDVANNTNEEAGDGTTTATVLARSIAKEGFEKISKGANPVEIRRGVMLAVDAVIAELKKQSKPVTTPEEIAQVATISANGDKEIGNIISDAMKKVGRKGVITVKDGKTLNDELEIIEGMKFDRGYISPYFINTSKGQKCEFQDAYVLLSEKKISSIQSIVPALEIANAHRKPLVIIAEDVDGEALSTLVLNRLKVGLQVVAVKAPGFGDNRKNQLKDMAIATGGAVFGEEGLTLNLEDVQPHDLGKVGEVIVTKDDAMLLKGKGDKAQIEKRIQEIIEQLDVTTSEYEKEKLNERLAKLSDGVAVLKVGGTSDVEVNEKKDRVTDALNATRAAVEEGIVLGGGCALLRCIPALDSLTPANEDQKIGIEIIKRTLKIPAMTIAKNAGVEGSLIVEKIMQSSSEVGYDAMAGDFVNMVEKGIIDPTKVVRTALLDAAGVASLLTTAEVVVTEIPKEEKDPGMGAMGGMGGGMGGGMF
T1 sequence (P61604 whole entry, further chain): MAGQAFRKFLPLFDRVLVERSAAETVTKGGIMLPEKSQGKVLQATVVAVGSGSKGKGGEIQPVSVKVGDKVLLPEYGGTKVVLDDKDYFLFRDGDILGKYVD
In short: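 Pig heart MDH was denatured in guanidine-HCl (dMDH) and complexed with HSP60, then HSP10, in Tris pH 7.4/KCl/MgCl2/DTT buffer. EDTA quench (100 mM final); refolded MDH activity was followed with mesoxalate/NADH at 340 nm.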

Enterococcus faecium = assay: Antibacterial activity against multidrug resistant Enterococcus faecium NCTC 7171 (ATCC 19434) assessed as reduction in bacterial growth incubated for 6 to 8 hrs; type: functional, organism-based
In short: (§1)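 Broth proliferation assay. S. aureus and MRSA grown in ATCC Medium 18, other pathogens in Brain Heart Infusion. Stagnant incubation at 37°C under breathable seal. OD600 read at mid-log (6-8 h) and corrected with bacteria-free baseline plates. EC50 by variable-slope nonlinear fit, at least triplicate.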

Staphylococcus aureus [3] = assay: Antibacterial activity against methicillin susceptible Staphylococcus aureus subsp. aureus Seattle 1945 (ATCC 25923) assessed as reduction in bacterial growth incubated for 6 to 8 hrs
E. coli GroEL/ES [4] = target: T2, E. coli GroEL/ES (Escherichia coli, UniProt P0A6F5); assay: (§2) Inhibition of Escherichia coli GroEL/GroES using Escherichia coli GroEL expressed in Escherichia coli DH5alpha cells and Escherichia coli GroES expressed in Escherichia coli BL21(DE3) cells assessed as inhibition of denatured pig heart MDH refolding by measuring reduction in NADH production incubated for 60 mins by micro plate reader analysis
T2 sequence (P0A6F5 whole entry, looked up): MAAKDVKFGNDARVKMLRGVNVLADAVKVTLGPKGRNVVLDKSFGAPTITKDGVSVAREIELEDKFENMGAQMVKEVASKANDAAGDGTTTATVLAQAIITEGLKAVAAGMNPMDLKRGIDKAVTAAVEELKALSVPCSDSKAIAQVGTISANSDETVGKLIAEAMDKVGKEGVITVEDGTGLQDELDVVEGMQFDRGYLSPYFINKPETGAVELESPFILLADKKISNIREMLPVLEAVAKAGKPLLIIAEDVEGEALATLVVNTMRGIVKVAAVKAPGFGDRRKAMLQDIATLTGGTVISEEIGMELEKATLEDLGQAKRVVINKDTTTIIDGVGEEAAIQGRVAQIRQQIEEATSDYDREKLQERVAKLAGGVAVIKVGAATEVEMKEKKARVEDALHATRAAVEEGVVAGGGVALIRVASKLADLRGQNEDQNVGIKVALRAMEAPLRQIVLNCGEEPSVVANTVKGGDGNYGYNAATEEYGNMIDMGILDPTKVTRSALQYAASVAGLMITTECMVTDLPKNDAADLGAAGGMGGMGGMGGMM
In short: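 Denatured MDH (guanidine-HCl/DTT, 30 min RT) bound to GroEL with GroES in Tris pH 7.4, KCl, MgCl2, DTT buffer. 60 min at 37°C, EDTA quench to 100 mM. Refolded MDH activity read with mesoxalate/NADH at 340 nm. Log-averaged IC50 from replicates.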

Enterobacter cloacae = assay: Antibacterial activity against multidrug resistant Enterobacter cloacae subsp. cloacae CDC 442-68 (ATCC 13047) assessed as reduction in bacterial growth incubated for 6 to 8 hrs; type: functional, organism-based; in short: as §1
E. coli GroEL/ES [5] = target: T2, E. coli GroEL/ES; assay: Inhibition of Escherichia coli GroEL/GroES using Escherichia coli GroEL expressed in Escherichia coli DH5alpha cells and Escherichia coli GroES expressed in Escherichia coli BL21(DE3) cells assessed as reduction in native refolded rhodanese-mediated thiocyanate production by micro plate reader analysis
HSP60/HSP10 [6] = target: T1, HSP60/HSP10; assay: Inhibition of human HSP60/HSP10 expressed in Escherichia coli Rosetta2(DE3) cells assessed as reduction in denatured pig heart MDH ATPase activity by malachite green dye based assay
E. coli GroEL/ES [7] = target: T2, E. coli GroEL/ES; assay: as §2, with “rhodanese” for “pig heart MDH”, “thiocyanate” for “NADH”
In short: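 Urea-denatured rhodanese bound to GroEL/GroES in folding buffer containing thiosulfate. After 60 min at 37°C, thiocyanate reaction (KCN, thiosulfate, phosphate) run, then formaldehyde quench and ferric nitrate added. Fe(SCN)3 read at 460 nm after 15 min RT, with protein-free baseline plates.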

[8] = Cytotoxicity against human THLE3 cells assessed as reduction in cell viability after 48 hrs by alamar blue assay; type: cell-based; conditions: THLE3, 48 h
Pseudomonas aeruginosa = assay: Antibacterial activity against multidrug resistant Pseudomonas aeruginosa NCTC 10332 (ATCC 10145) assessed as reduction in bacterial growth incubated for 6 to 8 hrs; type: functional, organism-based; in short: as §1
E. coli GroEL/ES [9] = target: T2, E. coli GroEL/ES; assay: Inhibition of Escherichia coli GroEL/GroES using Escherichia coli GroEL expressed in Escherichia coli DH5alpha cells and Escherichia coli GroES expressed in Escherichia coli BL21(DE3) cells assessed as reduction in pig heart native refolded MDH-mediated NADH production by micro plate reader analysis
In short: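 Native MDH counter-screen. GroEL/ES-dMDH refolding run 60 min at 37°C, then EDTA-quenched without compound. IC50 averaged from at least triplicate.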

Escherichia coli [10] = assay: Antibacterial activity against Escherichia coli SM101 assessed as reduction in bacterial growth incubated for 12 hrs by UV-Vis spectrophotometric analysis; type: functional, organism-based; conditions: SM101, 12 h
Acinetobacter baumannii = assay: Antibacterial activity against multidrug resistant Acinetobacter baumannii 2208 (ATCC 19606) assessed as reduction in bacterial growth incubated for 6 to 8 hrs; type: functional; in short: as §1
[11] = system: Klebsiella pneumoniae subsp. pneumoniae; assay: Antibacterial activity against multidrug resistant Klebsiella pneumoniae subsp. pneumoniae NCTC 9633 (ATCC 13883) assessed as reduction in bacterial growth incubated for 6 to 8 hrs; type: functional, organism-based; in short: as §1
Escherichia coli [12] = assay: Antibacterial activity against acrB-deficient Escherichia coli MC4100 assessed as reduction in bacterial growth incubated for 6 to 8 hrs; type: functional, organism-based
Staphylococcus aureus [13] = assay: Antibacterial activity against methicillin resistant Staphylococcus aureus subsp. aureus HPV107 (ATCC BAA-44) assessed as reduction in bacterial growth incubated for 6 to 8 hrs; type: functional, organism-based; in short: as §1
Bacillus subtilis = assay: Antibacterial activity against Bacillus subtilis 168 assessed as reduction in bacterial growth incubated for 6 to 8 hrs; type: functional, organism-based; conditions: subsp. subtilis str. 168

Row | Compound | EC50 (HEK293) [µM] | EC50 (Escherichia coli [1]) [µM] | IC50 (HSP60/HSP10 [2]) [µM] | EC50 (Enterococcus faecium) [µM] | EC50 (Staphylococcus aureus [3]) [µM] | IC50 (E. coli GroEL/ES [4]) [µM] | EC50 (Enterobacter cloacae) [µM] | IC50 (E. coli GroEL/ES [5]) [µM] | IC50 (HSP60/HSP10 [6]) [µM] | IC50 (E. coli GroEL/ES [7]) [µM] | EC50 [8] [µM] | EC50 (Pseudomonas aeruginosa) [µM] | IC50 (E. coli GroEL/ES [9]) [µM] | EC50 (Escherichia coli [10]) [µM] | EC50 (Acinetobacter baumannii) [µM] | EC50 [11] [µM] | EC50 (Escherichia coli [12]) [µM] | EC50 (Staphylococcus aureus [13]) [µM] | EC50 (Bacillus subtilis) [µM]
1 | O=C(NCCO)Nc1ccc2nc(-c3ccco3)c(-c3ccco3)nc2c1 | > 100 | > 100 | 15 | > 100 | > 100 | 6.5 | > 100 | 1.4 | > 250 | 2.6 | > 100 | > 100 | > 62.5 | > 100 | > 100 | > 100 | > 100 | > 100 | > 100
2 | COc1cccc(/C=C2/SC(=S)N(CCC(=O)Nc3ccc(O)cc3)C2=O)c1 | > 100 | > 100 | 13 | > 100 | 80 | 4.7 | > 100 | 12 | > 250 | 9.6 | > 100 | > 100 | > 62.5 | > 100 | > 100 | > 100 | > 100 | > 100 | > 100
3 | O=c1c([N+](=O)[O-])c(Cl)c2ccccc2n1Cc1ccccc1 | 17 | > 100 | 2.8 | > 100 | > 100 | 5.4 | > 100 | > 100 | > 250 | 22 | 3.6 | > 100 | > 62.5 | > 100 | > 100 | > 100 | > 100 | 21 | 2.8
4 | CC1(C)S[C@@H]2[C@H](NC(=O)[C@H](N)c3ccccc3)C(=O)N2[C@H]1C(=O)O [AMPICILLIN] |  |  |  | 0.63 | 0.059 |  | > 100 |  |  |  |  | 27 |  |  | 2.5 | 89 |  | 76 | 
5 | CCCCCCCCCC(=O)N[C@@H](Cc1c[nH]c2ccccc12)C(=O)N[C@@H](CC(N)=O)C(=O)N[C@@H](CC(=O)O)C(=O)N[C@@H]1C(=O)NCC(=O)N[C@@H](CCCN)C(=O)N[C@@H](CC(=O)O)C(=O)N[C@H](C)C(=O)N[C@@H](CC(=O)O)C(=O)NCC(=O)N[C@H](CO)C(=O)N[C@@H]([C@H](C)CC(=O)O)C(=O)N[C@@H](CC(=O)c2ccccc2N)C(=O)O[C@@H]1C [DAPTOMYCIN] |  |  |  | 33 | 5.7 |  | > 100 |  |  |  |  | > 100 |  |  | > 100 | > 100 |  | 5.7 | 
6 | CN(C)c1ccc(O)c2c1C[C@H]1C[C@H]3[C@H](N(C)C)C(O)=C(C(N)=O)C(=O)[C@@]3(O)C(O)=C1C2=O [MINOCYCLINE] |  |  |  | < 0.05 | < 0.05 |  | 1.5 |  |  |  |  | 2.4 |  |  | < 0.05 | 0.7 |  | 0.35 | 
7 | O=C(N[C@H](CO)[C@H](O)c1ccc([N+](=O)[O-])cc1)C(Cl)Cl [CHLORAMPHENICOL] |  |  |  | 2.1 | 2.2 |  | 2.2 |  |  |  |  | 16 |  |  | 65 | 1.4 |  | 2.3 | 
8 | CO[C@H]1/C=C/O[C@@]2(C)Oc3c(C)c(O)c4c(O)c(c(/C=N/N5CCN(C)CC5)c(O)c4c3C2=O)NC(=O)/C(C)=C\C=C\[C@H](C)[C@H](O)[C@@H](C)[C@@H](O)[C@@H](C)[C@H](OC(C)=O)[C@@H]1C [RIFAMPIN] |  |  |  | 1.2 | < 0.05 |  | 6.2 |  |  |  |  | 5.2 |  |  | 0.47 | 5.4 |  | 0.15 | 
9 | NC[C@H]1O[C@H](O[C@H]2[C@H](O)[C@@H](O[C@H]3O[C@H](CO)[C@@H](O)[C@H](N)[C@H]3O)[C@H](N)C[C@@H]2N)[C@H](O)[C@@H](O)[C@@H]1O [KANAMYCIN] |  |  |  | > 100 | 8.2 |  | 37 |  |  |  |  | 25 |  |  | 16 | 45 |  | > 100 | 
10 | COc1cc(/C=C2/C(=N)N3N=C(CC(C)C)SC3=NC2=O)ccc1OC(=O)c1ccc(F)cc1 | > 100 | > 100 | 26 | > 100 | > 100 | 24 | > 100 |  | > 250 | 25 | > 100 | > 100 | > 62.5 | 25 | > 100 | > 100 | > 100 | > 100 | 13
11 | CN[C@@H]1[C@H](O[C@H]2[C@H](O[C@H]3[C@H](O)[C@@H](O)[C@H](N=C(N)N)[C@@H](O)[C@@H]3N=C(N)N)O[C@@H](C)[C@]2(O)C=O)O[C@@H](CO)[C@H](O)[C@H]1O [STREPTOMYCIN] |  |  |  | 50 | 3.6 |  | > 100 |  |  |  |  | 2.9 |  |  | > 100 | 3.4 |  | > 100 | 
12 | COc1ccc(C(=O)N/N=C/c2ccc(O)c3ncccc23)cc1 | 7.7 | > 100 | > 100 | > 100 | > 100 | 31 | > 100 | 52 | > 250 | 18 | 15 | > 100 | > 62.5 | 19 | 32 | 95 | > 100 | 56 | 83
13 | O=C(Nc1ccc2nc(-c3ccco3)c(-c3ccco3)nc2c1)N1CCCC1 | > 100 | > 100 | 13 | > 100 | > 100 | 4.7 | > 100 | 2.1 | > 250 | 2.4 | > 100 | > 100 | > 62.5 | > 100 | > 100 | > 100 | > 100 | > 100 | > 100
14 | CC(=O)c1cc2c(cc1NC(=O)c1ccccc1Br)OCCO2 | > 100 | > 100 | > 100 | > 100 | > 100 |  | > 100 |  | > 250 |  | > 100 | > 100 | > 62.5 | > 100 | > 100 | > 100 | > 100 | > 100 | > 100
15 | CNC(=O)Nc1ccc2nc(-c3ccco3)c(-c3ccco3)nc2c1 | > 100 | > 100 | 7.4 | > 100 | > 100 | 3 | > 100 | 2.5 | > 250 | 2.5 | > 100 | > 100 | > 62.5 | > 100 | > 100 | > 100 | > 100 | 94 | > 100
